# Assay results from ChEMBL document CHEMBL2321859, “Cytotoxic betulin-derived hydroxypropargylamines trigger apoptosis” (Bioorg Med Chem, 2013).
# Tests used:
# NIH3T3 = experiment: Cytotoxicity against mouse NIH/3T3 cells assessed as cell viability after 96 hrs by SRB assay; type: cell-based; conditions: NIH3T3, 96 h
# [1] = Cytotoxicity against human 518A2 cells assessed as cell viability after 96 hrs by SRB assay; type: functional, cell-based
# 8505C = experiment: Cytotoxicity against human 8505C cells assessed as cell viability after 96 hrs by SRB assay; type: functional, cell-based
# [2] = Cytotoxicity against human A253 cells assessed as cell viability after 96 hrs by SRB assay; type: functional, cell-based
# A2780 = experiment: Cytotoxicity against human A2780 cells assessed as cell viability after 96 hrs by SRB assay; type: functional, cell-based
# A549 = experiment: Cytotoxicity against human A549 cells assessed as cell viability after 96 hrs by SRB assay; type: functional, cell-based
# DLD-1 = experiment: Cytotoxicity against human DLD1 cells assessed as cell viability after 96 hrs by SRB assay; type: functional, cell-based
# MCF7 = experiment: Cytotoxicity against human MCF7 cells assessed as cell viability after 96 hrs by SRB assay; type: functional, cell-based
# [3] = Cytotoxicity against human Lipo cells assessed as cell viability after 96 hrs by SRB assay; type: functional, cell-based
# SW-1736 = experiment: Cytotoxicity against human SW1736 cells assessed as cell viability after 96 hrs by SRB assay; type: functional, cell-based
# [4] = Solubility of the compound in water/DMSO mixture; type: physicochemical
# Procedure, shortened: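 Solubility was measured in water/DMSO (95:5, v/v) by HPLC with UV/vis detection.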
# [5] = water/DMSO mixture, read-out: solubility
Compound,IC50 (NIH3T3) [µM],"IC50 ([1]; Homo sapiens, 518A2, 96 h) [µM]","IC50 (8505C; Homo sapiens, 8505C, 96 h) [µM]","IC50 ([2]; Homo sapiens, A253, 96 h) [µM]","IC50 (A2780; Homo sapiens, A2780, 96 h) [µM]","IC50 (A549; Homo sapiens, A549, 96 h) [µM]","IC50 (DLD-1; Homo sapiens, DLD-1, 96 h) [µM]","IC50 (MCF7; Homo sapiens, MCF7, 96 h) [µM]","IC50 ([3]; Homo sapiens, Lipo, 96 h) [µM]","IC50 (SW-1736; Homo sapiens, SW-1736, 96 h) [µM]",further results
C=C(C)[C@@H]1CC[C@]2([C@H](O)C#CCN3CCCCCC3)CC[C@]3(C)[C@H](CC[C@@H]4[C@@]5(C)CC[C@H](OC(C)=O)C(C)(C)[C@@H]5CC[C@]43C)[C@@H]12,17,22.4,32.3,20.1,14.4,47,40.8,13.5,> 30,32.3,
C=CCN(CC#C[C@@H](O)[C@]12CC[C@@H](C(=C)C)[C@@H]1[C@H]1CC[C@@H]3[C@@]4(C)CC[C@H](OC(C)=O)C(C)(C)[C@@H]4CC[C@@]3(C)[C@]1(C)CC2)CC=C [listing 1 of 2 here],,> 60,> 60,43.1,18.2,,57.6,31.1,,48,IC50 (A549; a549): > 30 µM; IC50 ([3]; lipo): 17 µM
C=C(C)[C@@H]1CC[C@]2([C@@H](O)C#CCN3CCCC3)CC[C@]3(C)[C@H](CC[C@@H]4[C@@]5(C)CC[C@H](OC(C)=O)C(C)(C)[C@@H]5CC[C@]43C)[C@@H]12,14.5,12.1,11.1,10.4,8.3,12,18.8,7.7,11.6,20,
C#C[C@H](O)[C@]12CC[C@@H](C(=C)C)[C@@H]1[C@H]1CC[C@@H]3[C@@]4(C)CC[C@H](O)C(C)(C)[C@@H]4CC[C@@]3(C)[C@]1(C)CC2,10.5,15.1,16.1,14.1,9.7,20.4,21.9,11.9,12.9,13,
C=C(C)[C@@H]1CC[C@]2([C@H](O)C#CCN(C3CCCCC3)C3CCCCC3)CC[C@]3(C)[C@H](CC[C@@H]4[C@@]5(C)CC[C@H](OC(C)=O)C(C)(C)[C@@H]5CC[C@]43C)[C@@H]12.Cl,> 30,> 30,> 30,> 30,> 30,> 30,> 30,> 30,> 30,> 30,"solubility [4, 5]: 100 µg/mL"
C=C(C)[C@@H]1CC[C@]2(C(=O)O)CC[C@]3(C)[C@H](CC[C@@H]4[C@@]5(C)CC[C@H](O)C(C)(C)[C@@H]5CC[C@]43C)[C@@H]12 [BETULINIC ACID],10,,,,11,,,,9.7,,solubility ([4]; buffer): 166 µg/mL
C=C(C)[C@@H]1CC[C@]2([C@H](O)C#CCN(CCC)CCC)CC[C@]3(C)[C@H](CC[C@@H]4[C@@]5(C)CC[C@H](OC(C)=O)C(C)(C)[C@@H]5CC[C@]43C)[C@@H]12,> 30,21,28,15.2,12,25.9,20.7,16.5,24.2,7.5,
C=C(C)[C@@H]1CC[C@]2([C@H](O)C#CCN3CCNCC3)CC[C@]3(C)[C@H](CC[C@@H]4[C@@]5(C)CC[C@H](OC(C)=O)C(C)(C)[C@@H]5CC[C@]43C)[C@@H]12.Cl,4,5,6.9,4.6,2.7,6.5,5.2,2.5,2.7,7.7,"solubility [4, 5]: 178 µg/mL"
C=CCN(CC#C[C@@H](O)[C@]12CC[C@@H](C(=C)C)[C@@H]1[C@H]1CC[C@@H]3[C@@]4(C)CC[C@H](OC(C)=O)C(C)(C)[C@@H]4CC[C@@]3(C)[C@]1(C)CC2)CC=C [listing 2 of 2 here],> 60,,,,,> 60,,,21.8,,IC50 ([1]; 518a2): 52 µM; IC50 (8505C; 8505c): 47.9 µM; IC50 ([2]; a253): 32.8 µM; IC50 (A2780; a2780): 12.4 µM; IC50 (DLD-1; dld-1): 44.2 µM; IC50 (MCF7; mcf7): 15.7 µM; IC50 (SW-1736; sw-1736): 30.2 µM
C=C(C)[C@@H]1CC[C@]2([C@H](O)C#CCN3CCSCC3)CC[C@]3(C)[C@H](CC[C@@H]4[C@@]5(C)CC[C@H](OC(C)=O)C(C)(C)[C@@H]5CC[C@]43C)[C@@H]12,8.8,9.3,2,7.5,4.3,16.3,19,3.8,3.5,3.7,
C=C(C)[C@@H]1CC[C@]2([C@H](O)C#CCN(C)C)CC[C@]3(C)[C@H](CC[C@@H]4[C@@]5(C)CC[C@H](OC(C)=O)C(C)(C)[C@@H]5CC[C@]43C)[C@@H]12.Cl,5.8,7.2,6.7,6.4,4.9,11.1,12.9,3.7,8.6,6.5,"solubility [4, 5]: 312 µg/mL"
C#C[C@H](O)[C@]12CC[C@@H](C(=C)C)[C@@H]1[C@H]1CC[C@@H]3[C@@]4(C)CCC(=O)C(C)(C)[C@@H]4CC[C@@]3(C)[C@]1(C)CC2,> 35,22.4,16.7,13.4,9.8,21.2,19,17.1,21.7,18.4,
C=C(C)[C@@H]1CC[C@]2([C@@H](O)C#CCN(Cc3ccccc3)Cc3ccccc3)CC[C@]3(C)[C@H](CC[C@@H]4[C@@]5(C)CC[C@H](OC(C)=O)C(C)(C)[C@@H]5CC[C@]43C)[C@@H]12,> 70,> 30,> 30,> 70,> 70,> 70,> 70,27.2,> 70,> 70,
C#C[C@H](O)[C@]12CC[C@@H](C(=C)C)[C@@H]1[C@H]1CC[C@@H]3[C@@]4(C)CC[C@H](OC(C)=O)C(C)(C)[C@@H]4CC[C@@]3(C)[C@]1(C)CC2,32.3,32.5,22.9,16.5,9.3,42.2,> 30,20.5,28.9,23,
C=C(C)[C@@H]1CC[C@]2([C@H](O)C#CCN3CCCC3)CC[C@]3(C)[C@H](CC[C@@H]4[C@@]5(C)CCC(=O)C(C)(C)[C@@H]5CC[C@]43C)[C@@H]12,6.4,5.6,3.4,3.4,3.6,3.5,2.6,3.1,5.6,6,"solubility [4, 5]: 182 µg/mL"
C=C(C)[C@@H]1CC[C@]2([C@H](O)C#CCN(C(C)C)C(C)C)CC[C@]3(C)[C@H](CC[C@@H]4[C@@]5(C)CC[C@H](O)C(C)(C)[C@@H]5CC[C@]43C)[C@@H]12,6.2,6.4,5.8,8.2,5.4,8.3,9.1,8.2,10.3,4,
